# Assay results reported in ChEMBL document CHEMBL1921722, “In vitro and in vivo evaluation of select kahalalide F analogs with antitumor and antifungal activities” (Bioorg Med Chem, 2011).
# Active and inactive are the calls of the source. No cut-off for these calls is given here.
# Tests used:
# MDA-MB-435 = assay: Cytotoxicity against human MDA-MB-435 cells by sulforhodamine B assay; format: functional
# Outline: (§1)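 NCI Developmental Therapeutics Program 60-cell-line human tumor panel screen, run at NCI. A single-concentration pre-screen was followed by a five-concentration dose-response in 10-fold steps. GI50 is the concentration that reduces growth of treated cells to half that of untreated control cells. TGI is the concentration that completely halts growth.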
# SNB-75 [1] = assay: Cytotoxicity against human SNB75 cells assessed as cell growth at 8 uM by sulforhodamine B assay relative to control; format: functional; settings: read-out: Activity
# NCI-H322M = assay: Cytotoxicity against human NCI-H322M cells assessed as cell growth at 8 uM by sulforhodamine B assay relative to control; format: functional; settings: read-out: Activity
# SK-OV-3 = assay: Cytotoxicity against human SKOV3 cells assessed as cell growth at 8 uM by sulforhodamine B assay relative to control; format: functional; settings: read-out: Activity
# RPMI-8226 = assay: Cytotoxicity against human RPMI8226 cells by sulforhodamine B assay; format: functional; outline: as §1
# Hs-578T = assay: Cytotoxicity against human Hs578T cells assessed as cell growth at 800 nM by sulforhodamine B assay relative to control; format: functional; settings: read-out: Activity
# SR = assay: Cytotoxicity against human SR cells assessed as cell growth at 80 nM by sulforhodamine B assay relative to control; format: functional; settings: read-out: Activity
# MOLT-4 = assay: Cytotoxicity against human MOLT4 cells assessed as cell growth at 80 nM by sulforhodamine B assay relative to control; format: functional; settings: read-out: Activity
# IGROV-1 = assay: Cytotoxicity against human IGROV1 cells by sulforhodamine B assay; format: functional; outline: as §1
# SK-MEL-2 = assay: Cytotoxicity against human SK-MEL-2 cells assessed as cell growth at 80 nM by sulforhodamine B assay relative to control; format: functional; settings: read-out: Activity
# NCI/ADR-RES = assay: Cytotoxicity against human NCI/ADR-RES cells by sulforhodamine B assay; format: functional; outline: as §1
# Mus musculus [2] = assay: Acute toxicity in athymic nude mouse assessed as mortality at 400 mg/kg, […] after 19 days; format: organism-based; set-up: dose 400 mg/kg, route intraperitoneal; settings: in vivo, ip, 456 h
# HCC 2998 = assay: Cytotoxicity against human HCC2998 cells assessed as cell growth at 8 nM by sulforhodamine B assay relative to control; format: functional; settings: read-out: Activity
# TK-10 = assay: Cytotoxicity against human TK10 cells by sulforhodamine B assay; format: functional; outline: as §1
# A498 [3] = assay: Cytotoxicity against human A498 cells assessed as cell growth at 8 uM by sulforhodamine B assay relative to control; format: functional; settings: read-out: Activity
# Outline: (§2)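 Run at NCI in the DTP 60-cell-line human tumor panel by standard procedure. Compounds were first screened at a single concentration, then tested at five tenfold-spaced concentrations. GI50 is the concentration reducing treated-cell growth to half that of untreated controls; TGI is the concentration completely halting growth.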
# SK-MEL-5 = assay: Cytotoxicity against human SK-MEL-5 cells assessed as cell growth at 8 uM by sulforhodamine B assay relative to control; format: functional; settings: read-out: Activity
# MDA-MB-231 = assay: Cytotoxicity against human MDA-MB-231 cells assessed as cell growth at 80 nM by sulforhodamine B assay relative to control; format: functional; settings: read-out: Activity
# OVCAR-3 [4] = assay: Cytotoxicity against human OVCAR3 cells assessed as cell growth at 8 uM by sulforhodamine B assay relative to control; format: functional; settings: read-out: Activity
# OVCAR-5 = assay: Cytotoxicity against human OVCAR5 cells by sulforhodamine B assay; format: functional; outline: as §1
# OVCAR-3 [5] = assay: Cytotoxicity against human OVCAR3 cells assessed as cell growth at 80 nM by sulforhodamine B assay relative to control; format: functional; settings: read-out: Activity
# NCI-H23 [6] = assay: Cytotoxicity against human NCI-H23 cells assessed as cell growth at 8 nM by sulforhodamine B assay relative to control; format: functional; settings: read-out: Activity
# BT-549 = assay: Cytotoxicity against human BT549 cells by sulforhodamine B assay; format: functional; outline: as §2
# ACHN [7] = assay: Cytotoxicity against human ACHN cells assessed as cell growth at 800 nM by sulforhodamine B assay relative to control; format: functional; settings: read-out: Activity; outline: as §2
# ACHN [8] = assay: Cytotoxicity against human ACHN cells by sulforhodamine B assay; format: functional; outline: as §2
# SK-MEL-28 = assay: Cytotoxicity against human SK-MEL-28 cells assessed as cell growth at 8 nM by sulforhodamine B assay relative to control; format: functional; settings: read-out: Activity
# HOP-92 = assay: Cytotoxicity against human HOP92 cells assessed as cell growth at 800 nM by sulforhodamine B assay relative to control; format: functional; settings: read-out: Activity
# NCI-H23 [9] = assay: Cytotoxicity against human NCI-H23 cells assessed as cell growth at 8 uM by sulforhodamine B assay relative to control; format: functional; settings: read-out: Activity
# HL-60(TB) [10] = assay: Cytotoxicity against human HL-60(TB) cells by sulforhodamine B assay; format: functional
# Outline: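 NCI Developmental Therapeutics Program 60-cell-line human tumor panel, standard procedure. Single-concentration prescreen first; active compounds then tested at five concentrations. GI50 is the concentration reducing growth of treated cells to half that of untreated controls.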
# A498 [11] = assay: Cytotoxicity against human A498 cells assessed as cell growth at 8 nM by sulforhodamine B assay relative to control; format: functional; settings: read-out: Activity; outline: as §2
# UACC-257 = assay: Cytotoxicity against human UACC257 cells assessed as cell growth at 8 nM by sulforhodamine B assay relative to control; format: functional; settings: read-out: Activity
# T47D = assay: Cytotoxicity against human T47D cells assessed as cell growth at 8 uM by sulforhodamine B assay relative to control; format: functional; settings: read-out: Activity
# DU-145 [12] = assay: Cytotoxicity against human DU145 cells assessed as cell growth at 80 uM by sulforhodamine B assay relative to control; format: functional; settings: read-out: Activity
# Mus musculus [13] = assay: Acute toxicity in athymic nude mouse assessed as mortality at 25 mg/kg, […]; format: organism-based; set-up: dose 25 mg/kg, route intraperitoneal; settings: in vivo, ip, 576 h
# SN12C = assay: Cytotoxicity against human SN12C cells assessed as cell growth at 80 uM by sulforhodamine B assay relative to control; format: functional; settings: read-out: Activity
# SNB-75 [14] = assay: Cytotoxicity against human SNB75 cells assessed as cell growth at 80 nM by sulforhodamine B assay relative to control; format: functional; settings: read-out: Activity
# OVCAR-4 = assay: Cytotoxicity against human OVCAR4 cells assessed as cell growth at 800 nM by sulforhodamine B assay relative to control; format: functional; settings: read-out: Activity
# Staphylococcus aureus = assay: Antimicrobial activity against methicillin-resistant Staphylococcus aureus ATCC 43300 by CLSI method; format: functional, organism-based
# DU-145 [15] = assay: Cytotoxicity against human DU145 cells assessed as cell growth at 800 nM by sulforhodamine B assay relative to control; format: functional; settings: read-out: Activity
# HL-60(TB) [16] = assay: Cytotoxicity against human HL-60(TB) cells assessed as cell growth at 80 nM by sulforhodamine B assay relative to control; format: functional; settings: read-out: Activity
# MCF7 = assay: Cytotoxicity against human MCF7 cells assessed as cell growth at 800 nM by sulforhodamine B assay relative to control; format: functional; settings: read-out: Activity
smiles,measurement,setting,value
C/C=C1\NC(=O)[C@H](Cc2ccccc2)NC(=O)[C@@H](C(C)C)NC(=O)[C@@H]([C@@H](C)CC)NC(=O)[C@H](NC(=O)[C@H](NC(=O)[C@H](CCCNCc2ccc(N3CCOCC3)cc2)NC(=O)[C@H]2CCCN2C(=O)[C@H](NC(=O)[C@@H](NC(=O)[C@@H](NC(=O)[C@H](NC(=O)CCCC(C)C)C(C)C)[C@@H](C)O)C(C)C)C(C)C)[C@@H](C)CC)[C@@H](C)OC(=O)[C@H](C(C)C)NC1=O,GI50,MDA-MB-435,1290 nM
same,TGI,MDA-MB-435; read-out: pTGI (converted),2450 nM
same,growth at 8 µM,SNB-75 [1],-80%
same,growth at 8 µM,NCI-H322M,-84%
same,growth at 8 µM,SK-OV-3,-87%
same,GI50,RPMI-8226; read-out: GI50,1130 nM
same,TGI,RPMI-8226; read-out: TGI,2510 nM
same,GI50,RPMI-8226; read-out: pGI50 (converted),1120 nM
same,TGI,RPMI-8226; read-out: pTGI (converted),2510 nM
same,growth at 0.8 µM,Hs-578T,36%
same,growth at 0.08 µM,SR,106%
same,growth at 0.08 µM,MOLT-4,95%
same,GI50,IGROV-1,813 nM
same,TGI,IGROV-1; read-out: pTGI (converted),2000 nM
same,growth at 0.08 µM,SK-MEL-2,101%
same,GI50,NCI/ADR-RES,1410 nM
same,LC50,NCI/ADR-RES,21400 nM
same,TGI,NCI/ADR-RES; read-out: pTGI (converted),3470 nM
same,Activity,Mus musculus [2],Toxic
same,growth at 0.008 µM,HCC 2998,97%
same,GI50,TK-10,1480 nM
same,LC50,TK-10,5370 nM
same,TGI,TK-10; read-out: pTGI (converted),2820 nM
same,growth at 8 µM,A498 [3],-51%
same,growth at 8 µM,SK-MEL-5,-100%
same,growth at 0.08 µM,MDA-MB-231,97%
same,growth at 8 µM,OVCAR-3 [4],-72%
same,GI50,OVCAR-5,933 nM
same,TGI,OVCAR-5; read-out: pTGI (converted),2190 nM
same,growth at 0.08 µM,OVCAR-3 [5],87%
same,growth at 0.008 µM,NCI-H23 [6],105%
same,GI50,BT-549,1350 nM
same,TGI,BT-549; read-out: pTGI (converted),2820 nM
same,growth at 0.8 µM,ACHN [7],90%
same,LC50,ACHN [8],4790 nM
same,GI50,ACHN [8]; read-out: GI50,1270 nM
same,TGI,ACHN [8]; read-out: TGI,2470 nM
same,GI50,ACHN [8]; read-out: pGI50 (converted),1260 nM
same,TGI,ACHN [8]; read-out: pTGI (converted),2450 nM
same,growth at 0.008 µM,SK-MEL-28,87%
same,growth at 0.8 µM,HOP-92,79%
same,growth at 8 µM,NCI-H23 [9],-63%
same,GI50,HL-60(TB) [10],1860 nM
same,CC50,HL-60(TB) [10]; read-out: pLC50 (the source's name) (converted),> 75900 nM
same,TGI,HL-60(TB) [10]; read-out: pTGI (converted),5250 nM
same,growth at 0.008 µM,A498 [11],96%
same,growth at 0.008 µM,UACC-257,101%
same,growth at 8 µM,T47D,-63%
same,growth at 80 µM,DU-145 [12],-73%
same,Activity,Mus musculus [13],Toxic
same,growth at 80 µM,SN12C,-17%
same,growth at 0.08 µM,SNB-75 [14],113%
same,growth at 0.8 µM,OVCAR-4,79%
same,Activity,Staphylococcus aureus,inactive
same,growth at 0.8 µM,DU-145 [15],-77%
same,growth at 0.08 µM,HL-60(TB) [16],96%
same,growth at 0.8 µM,MCF7,91%
